Tests used:
Assay type in all cases: cell-based
Mu-type opioid receptor = Mu-type opioid receptor (Homo sapiens, UniProt P35372); assay: Binding affinity against human Opioid receptor mu 1 (hMOR) was determined using [3H]diprenorphine in vitro transfected to COS-1 cells
Procedure, shortened: (§1)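 Competition binding with [3H]diprenorphine on membrane homogenates of COS-1 cells transiently transfected with human MOR or human DOR. Ki given as mean ± SEM from two or more separate experiments done in duplicate.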

[1] = biological target: Kappa-type opioid receptor (Homo sapiens, UniProt P41145); assay: Binding affinity against human Opioid receptor kappa 1 (hKOR) was determined using [3H]diprenorphine in vitro in CHO cells
Chain of Kappa-type opioid receptor (P41145 whole entry): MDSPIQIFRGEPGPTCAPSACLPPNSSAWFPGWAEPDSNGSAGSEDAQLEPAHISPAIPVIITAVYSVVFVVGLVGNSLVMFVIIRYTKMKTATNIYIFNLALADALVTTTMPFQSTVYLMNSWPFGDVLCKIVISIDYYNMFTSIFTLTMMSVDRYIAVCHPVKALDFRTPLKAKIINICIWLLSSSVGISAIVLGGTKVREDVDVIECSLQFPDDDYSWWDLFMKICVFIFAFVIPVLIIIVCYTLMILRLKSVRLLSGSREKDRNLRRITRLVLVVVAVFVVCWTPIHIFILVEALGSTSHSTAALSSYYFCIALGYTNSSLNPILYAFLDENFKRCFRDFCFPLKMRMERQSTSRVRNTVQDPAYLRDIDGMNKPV
Procedure, shortened: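 Competition binding with [3H]diprenorphine on membrane homogenates of CHO cells stably expressing recombinant human KOR. Ki reported as mean ± SEM of two or more separate experiments, each run in duplicate.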

[2] = biological target: Delta-type opioid receptor (Homo sapiens, UniProt P41143); assay: Binding affinity against human opioid receptor delta 1 was determined using [3H]diprenorphine in vitro transfected to COS-1 cells; procedure, shortened: as §1
Chain of Delta-type opioid receptor (P41143 whole entry): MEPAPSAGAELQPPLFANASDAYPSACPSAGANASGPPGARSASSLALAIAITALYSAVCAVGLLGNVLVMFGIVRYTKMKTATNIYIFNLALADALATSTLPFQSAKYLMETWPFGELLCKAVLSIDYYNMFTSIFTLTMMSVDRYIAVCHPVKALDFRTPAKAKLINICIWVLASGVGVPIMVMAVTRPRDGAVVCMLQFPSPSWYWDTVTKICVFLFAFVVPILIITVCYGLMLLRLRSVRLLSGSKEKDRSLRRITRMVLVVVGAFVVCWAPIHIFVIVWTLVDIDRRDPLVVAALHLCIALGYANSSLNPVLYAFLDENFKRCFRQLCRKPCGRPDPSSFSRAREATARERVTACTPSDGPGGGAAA

Nociceptin receptor = Nociceptin receptor (Homo sapiens, UniProt P41146); assay: Binding affinity against human opioid receptor like 1 (hORL) was determined using [leucyl-3H]nociceptin in vitro in CHO cells
Chain of Nociceptin receptor (P41146 whole entry): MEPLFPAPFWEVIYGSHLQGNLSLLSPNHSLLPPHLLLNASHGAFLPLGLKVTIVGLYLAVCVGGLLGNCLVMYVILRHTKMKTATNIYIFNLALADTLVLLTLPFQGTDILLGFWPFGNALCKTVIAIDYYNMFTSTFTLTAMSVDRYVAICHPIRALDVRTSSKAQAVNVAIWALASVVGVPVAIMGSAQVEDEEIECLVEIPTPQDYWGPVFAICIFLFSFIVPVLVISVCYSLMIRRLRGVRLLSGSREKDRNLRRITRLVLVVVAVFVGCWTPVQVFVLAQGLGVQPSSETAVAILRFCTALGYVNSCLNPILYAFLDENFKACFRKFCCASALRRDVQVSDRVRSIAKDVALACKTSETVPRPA
Procedure, shortened: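 Displacement of [leucyl-3H]nociceptin from membrane homogenates of CHO cells stably expressing recombinant human ORL1. Ki values are means ± SEM of two or more independent experiments, each in duplicate.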

Chain of Mu-type opioid receptor (P35372 whole entry): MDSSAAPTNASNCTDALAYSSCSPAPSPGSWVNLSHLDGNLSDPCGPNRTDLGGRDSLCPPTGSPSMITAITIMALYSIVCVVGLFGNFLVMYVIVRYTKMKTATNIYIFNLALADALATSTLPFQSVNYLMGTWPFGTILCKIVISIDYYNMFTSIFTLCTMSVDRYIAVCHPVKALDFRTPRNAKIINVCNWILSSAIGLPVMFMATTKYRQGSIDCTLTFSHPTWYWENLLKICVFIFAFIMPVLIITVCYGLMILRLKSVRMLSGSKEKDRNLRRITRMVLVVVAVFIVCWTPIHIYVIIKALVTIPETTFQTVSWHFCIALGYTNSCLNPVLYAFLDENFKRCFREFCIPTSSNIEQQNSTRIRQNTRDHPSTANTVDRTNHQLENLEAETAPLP

| SMILES | Ki (Mu-type opioid receptor) [nM] | Ki [1] [nM] | Ki [2] [nM] | Ki (Nociceptin receptor) [nM] |
| --- | --- | --- | --- | --- |
| CC(=O)N[C@@H](CCCNC(N)=O)C(=O)N[C@H](CC1CCCCC1)C(=O)N[C@H]1CC[C@H]2CCC[C@@H](C(=O)N[C@H](CCCN=C(N)N)C(=O)N[C@H](Cc3ccc(Cl)cc3)C(N)=O)N2C1=O | 2560 | 4270 | > 5000 | 72 |
| CC(=O)N[C@@H](CCCN=C(N)N)C(=O)N[C@H](CC1CCCCC1)C(=O)N[C@H]1CC[C@@H]2SC[C@@H](C(=O)N[C@H](CCCN=C(N)N)C(=O)NC(Cc3ccc(Cl)cc3)C(N)=O)N2C1=O (stereo not given in full) | 53 | 78 | 222 | 34 |
| CC(=O)N[C@@H](CCCN=C(N)N)C(=O)N[C@H](CC1CCCCC1)C(=O)N[C@H]1CC[C@H]2CCC[C@@H](C(=O)N[C@H](CCCNC(N)=O)C(N)=O)N2C1=O | > 5000 | > 5000 | > 5000 | > 5000 |
| CC(=O)N[C@@H](CCCN=C(N)N)C(=O)N[C@H](CC1CCCCC1)C(=O)N[C@H]1CC[C@H]2CCC[C@@H](C(=O)N[C@H](CCCNC(N)=O)C(=O)N[C@H](Cc3ccc(Cl)cc3)C(N)=O)N2C1=O | > 5000 | > 5000 | > 5000 | > 5000 |
| CC(=O)N[C@@H](CCCN=C(N)N)C(=O)N[C@H](CC1CCCCC1)C(=O)N[C@H]1CC[C@H]2CCC[C@@H](C(=O)N[C@H](CCCN=C(N)N)C(=O)N[C@H](Cc3ccc(Cl)cc3)C(N)=O)N2C1=O | 90 | 105 | > 5000 | 27 |
